According to ChEMBL document CHEMBL3351372, “Structure-Based Drug Design of Novel Potent and Selective Tetrahydropyrazolo[1,5-a]pyrazines as ATR Inhibitors” (ACS Med Chem Lett, 2015):
Values after ≈ are worked out from the molar mass of the structure shown.

How the values were obtained:
[1] = target: Serine/threonine-protein kinase ATR (Homo sapiens, UniProt Q13535); test: Inhibition of ATR (unknown origin) using Avi-tagged protein substrate by alphascreen assay
[2] = target: Phosphatidylinositol 4,5-bisphosphate 3-kinase catalytic subunit alpha isoform (Homo sapiens, UniProt P42336); test: Inhibition of PI3Kalpha (unknown origin)
Phosphatidylinositol 4,5-bisphosphate 3-kinase catalytic subunit alpha isoform, sequence (P42336 whole entry, canonical isoform): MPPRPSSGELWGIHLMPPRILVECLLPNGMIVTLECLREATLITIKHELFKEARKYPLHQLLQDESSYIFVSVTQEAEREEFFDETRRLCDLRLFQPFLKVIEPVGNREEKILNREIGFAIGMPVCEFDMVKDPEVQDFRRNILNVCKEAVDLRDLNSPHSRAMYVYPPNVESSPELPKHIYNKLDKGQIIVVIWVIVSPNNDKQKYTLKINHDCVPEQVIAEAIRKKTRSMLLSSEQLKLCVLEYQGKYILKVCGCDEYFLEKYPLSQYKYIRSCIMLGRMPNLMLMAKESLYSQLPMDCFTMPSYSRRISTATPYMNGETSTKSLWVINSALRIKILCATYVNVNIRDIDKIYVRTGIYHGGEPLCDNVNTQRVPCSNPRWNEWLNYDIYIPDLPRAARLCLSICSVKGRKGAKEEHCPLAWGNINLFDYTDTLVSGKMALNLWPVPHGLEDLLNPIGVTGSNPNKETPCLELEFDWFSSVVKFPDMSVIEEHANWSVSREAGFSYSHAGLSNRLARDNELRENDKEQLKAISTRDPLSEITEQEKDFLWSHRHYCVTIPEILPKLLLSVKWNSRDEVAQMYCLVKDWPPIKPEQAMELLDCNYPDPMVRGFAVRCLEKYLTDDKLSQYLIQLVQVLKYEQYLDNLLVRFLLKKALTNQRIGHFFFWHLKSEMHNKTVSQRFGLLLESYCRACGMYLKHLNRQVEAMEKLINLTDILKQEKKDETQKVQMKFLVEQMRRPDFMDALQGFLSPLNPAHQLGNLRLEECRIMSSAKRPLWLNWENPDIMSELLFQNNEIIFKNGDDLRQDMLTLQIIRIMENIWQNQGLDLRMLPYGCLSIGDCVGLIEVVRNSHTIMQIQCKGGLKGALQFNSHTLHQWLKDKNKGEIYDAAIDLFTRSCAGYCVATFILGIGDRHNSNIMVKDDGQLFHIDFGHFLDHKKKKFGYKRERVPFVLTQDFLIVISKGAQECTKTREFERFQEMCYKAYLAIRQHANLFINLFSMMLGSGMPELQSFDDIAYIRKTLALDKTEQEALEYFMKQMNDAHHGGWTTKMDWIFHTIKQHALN

[3] = Inhibition of CHK1 in HeLa S3 cells assessed as inhibition of phosphorylation at ser345 by AlphaScreen SureFire CHK1 (p-Ser345) assay
[4] = Solubility of the compound in PBS buffer at pH 7 by miniaturized shake flask equilibrium solubility assay
Cytochrome P450 3A4 = Cytochrome P450 3A4 (Homo sapiens, UniProt P08684); test: Time dependent inhibition of CYP3A4 in human liver microsomes using midazolam as substrate assessed as ratio of Kinact to Ki preincubated for 0 to 30 mins followed by NADPH addition in phosphate buffer at 50 uM; format: ADME
Cytochrome P450 3A4, sequence (P08684 whole entry): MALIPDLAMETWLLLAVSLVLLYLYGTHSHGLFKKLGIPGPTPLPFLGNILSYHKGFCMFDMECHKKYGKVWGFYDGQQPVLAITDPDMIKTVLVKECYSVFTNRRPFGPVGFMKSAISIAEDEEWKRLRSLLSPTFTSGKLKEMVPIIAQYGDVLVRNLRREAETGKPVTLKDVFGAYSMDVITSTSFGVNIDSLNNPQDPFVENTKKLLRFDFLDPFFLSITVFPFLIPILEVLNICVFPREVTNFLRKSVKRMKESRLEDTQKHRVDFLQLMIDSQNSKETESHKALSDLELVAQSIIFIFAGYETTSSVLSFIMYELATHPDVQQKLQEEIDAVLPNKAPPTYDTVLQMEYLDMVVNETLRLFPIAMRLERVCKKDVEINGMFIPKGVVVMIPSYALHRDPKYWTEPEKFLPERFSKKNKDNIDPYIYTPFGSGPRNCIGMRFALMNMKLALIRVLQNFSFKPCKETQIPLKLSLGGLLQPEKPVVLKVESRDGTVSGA
Method in brief: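 Compound was preincubated with human liver microsomes (0.5 mg/mL) in 100 mM phosphate buffer with 1 mM NADPH for 0, 5, 15 and 30 min, testing 50 μM plus serial dilutions. The mix was diluted 20-fold and incubated with 20 μM midazolam to measure residual CYP3A4 activity. Activity versus preincubation time gave the kinetic TDI parameters.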

Liver microsome = test: Metabolic stability in human liver microsomes assessed as level of GSH adduct after 60 mins at 10 uM by GSH trapping assay; conditions: 1 h
[5] = target: Serine-protein kinase ATM (Homo sapiens, UniProt Q13315); test: Inhibition of ATM (unknown origin) using p53-Q10-K17 peptide substrate by alphascreen assay
[6] = target: DNA-dependent protein kinase catalytic subunit (Homo sapiens, UniProt P78527)
[7] = target: Serine/threonine-protein kinase mTOR (Homo sapiens, UniProt P42345); test: Inhibition of mTOR (unknown origin) by alphascreen SureFire p70 S6K (p-Thr389) assay
Method in brief: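 They were treated with compound for 1 h under the same conditions. The read-out was p70 S6K phospho-Thr389.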

[8] = Octanol-water distribution coefficient, log D of the compound with pH 7.4 PBS buffer
[9] = Apparent permeability across apical to basolateral side in human Caco2 cells at pH 7.4; conditions: Caco-2, pH 7.4
[10] = Apparent permeability across basolateral to apical side in human Caco2 cells at pH 7.4; conditions: Caco-2, pH 7.4
[11] = Oral bioavailability in rat at 2.5 mg/kg; format: ADME, organism-based; conditions: in vivo
[12] = target: Voltage-gated inwardly rectifying potassium channel KCNH2 (Homo sapiens, UniProt Q12809); test: Inhibition of human ERG by automated whole cell electrophysiology
[13] = Clearance in rat at 2.5 mg/kg; format: ADME, organism-based; design: dose 2.5 mg/kg; conditions: in vivo
[14] = Volume of distribution at steady state in rat at 2.5 mg/kg; format: ADME, organism-based; design: dose 2.5 mg/kg; conditions: in vivo, read-out: Vdss
[15] = Half life in rat at 2.5 mg/kg; format: ADME, organism-based; design: dose 2.5 mg/kg; conditions: in vivo

Serine/threonine-protein kinase ATR, sequence (Q13535 whole entry, canonical isoform): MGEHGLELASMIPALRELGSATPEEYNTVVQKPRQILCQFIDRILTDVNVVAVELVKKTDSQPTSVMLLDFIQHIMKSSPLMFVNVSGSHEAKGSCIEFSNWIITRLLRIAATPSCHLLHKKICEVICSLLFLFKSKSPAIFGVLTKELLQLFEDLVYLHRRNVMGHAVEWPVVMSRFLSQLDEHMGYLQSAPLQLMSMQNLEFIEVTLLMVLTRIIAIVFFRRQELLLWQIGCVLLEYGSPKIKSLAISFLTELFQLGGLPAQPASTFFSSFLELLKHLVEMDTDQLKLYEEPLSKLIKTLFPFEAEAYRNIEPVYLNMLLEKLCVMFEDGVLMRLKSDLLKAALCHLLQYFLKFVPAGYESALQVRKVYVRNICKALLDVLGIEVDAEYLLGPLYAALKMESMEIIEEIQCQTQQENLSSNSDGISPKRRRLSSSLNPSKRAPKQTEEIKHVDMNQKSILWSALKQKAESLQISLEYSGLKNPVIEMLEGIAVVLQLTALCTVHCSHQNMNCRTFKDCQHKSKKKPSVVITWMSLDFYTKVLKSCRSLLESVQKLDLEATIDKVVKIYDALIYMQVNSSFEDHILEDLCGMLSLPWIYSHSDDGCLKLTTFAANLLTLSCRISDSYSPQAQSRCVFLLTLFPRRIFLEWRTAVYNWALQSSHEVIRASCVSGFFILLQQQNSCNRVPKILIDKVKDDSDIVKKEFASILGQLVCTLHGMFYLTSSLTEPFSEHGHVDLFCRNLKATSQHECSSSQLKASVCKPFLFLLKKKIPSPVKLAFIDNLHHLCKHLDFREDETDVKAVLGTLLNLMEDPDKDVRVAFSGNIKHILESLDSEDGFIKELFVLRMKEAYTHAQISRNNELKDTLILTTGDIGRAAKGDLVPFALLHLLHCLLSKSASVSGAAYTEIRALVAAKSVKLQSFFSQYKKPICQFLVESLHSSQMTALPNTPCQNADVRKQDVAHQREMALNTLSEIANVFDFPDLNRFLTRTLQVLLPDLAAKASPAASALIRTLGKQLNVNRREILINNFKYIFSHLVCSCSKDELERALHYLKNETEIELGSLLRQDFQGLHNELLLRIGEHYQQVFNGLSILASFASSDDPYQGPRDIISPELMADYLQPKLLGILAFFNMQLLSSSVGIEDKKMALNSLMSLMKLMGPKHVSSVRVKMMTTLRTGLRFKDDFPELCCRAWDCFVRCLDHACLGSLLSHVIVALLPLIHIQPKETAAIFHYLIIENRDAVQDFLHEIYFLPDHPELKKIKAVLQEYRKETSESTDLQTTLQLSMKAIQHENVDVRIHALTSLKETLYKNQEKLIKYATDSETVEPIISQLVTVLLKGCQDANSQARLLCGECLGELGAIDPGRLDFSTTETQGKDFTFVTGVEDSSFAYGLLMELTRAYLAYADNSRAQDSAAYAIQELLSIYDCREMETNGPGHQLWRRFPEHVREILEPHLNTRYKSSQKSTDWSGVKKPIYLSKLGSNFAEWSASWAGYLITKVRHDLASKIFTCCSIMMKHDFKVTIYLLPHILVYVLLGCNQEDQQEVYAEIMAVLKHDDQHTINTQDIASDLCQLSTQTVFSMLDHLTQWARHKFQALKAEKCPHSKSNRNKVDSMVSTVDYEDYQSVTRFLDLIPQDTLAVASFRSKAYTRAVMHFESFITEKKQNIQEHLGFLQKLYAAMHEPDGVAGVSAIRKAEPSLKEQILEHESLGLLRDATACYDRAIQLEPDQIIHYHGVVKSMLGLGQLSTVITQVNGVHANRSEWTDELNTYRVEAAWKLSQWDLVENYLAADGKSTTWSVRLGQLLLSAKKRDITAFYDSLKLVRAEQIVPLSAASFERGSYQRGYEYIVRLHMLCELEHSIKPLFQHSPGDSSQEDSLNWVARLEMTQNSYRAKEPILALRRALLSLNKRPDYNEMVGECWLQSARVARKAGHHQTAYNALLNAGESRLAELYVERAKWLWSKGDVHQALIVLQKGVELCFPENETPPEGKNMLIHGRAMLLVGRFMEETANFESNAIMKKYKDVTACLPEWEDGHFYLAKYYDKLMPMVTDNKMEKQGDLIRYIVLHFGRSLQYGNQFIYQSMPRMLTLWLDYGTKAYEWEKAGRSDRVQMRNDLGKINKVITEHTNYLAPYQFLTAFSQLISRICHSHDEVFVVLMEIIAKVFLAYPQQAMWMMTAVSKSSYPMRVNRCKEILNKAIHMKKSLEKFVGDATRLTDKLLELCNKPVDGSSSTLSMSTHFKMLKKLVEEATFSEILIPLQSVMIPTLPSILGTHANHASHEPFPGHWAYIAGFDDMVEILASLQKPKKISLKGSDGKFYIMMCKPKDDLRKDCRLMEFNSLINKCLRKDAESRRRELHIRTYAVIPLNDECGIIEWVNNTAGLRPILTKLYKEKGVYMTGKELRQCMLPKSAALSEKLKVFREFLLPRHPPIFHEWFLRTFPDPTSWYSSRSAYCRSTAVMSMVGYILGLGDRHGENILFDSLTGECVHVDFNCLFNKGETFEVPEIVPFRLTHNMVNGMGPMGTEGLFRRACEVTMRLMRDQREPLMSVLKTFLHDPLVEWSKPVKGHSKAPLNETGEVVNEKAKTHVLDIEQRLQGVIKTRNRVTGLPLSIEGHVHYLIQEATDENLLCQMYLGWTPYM

Structure (SMILES): CN(C)S(=O)(=O)c1ccc(-c2cnc3ccc(-c4ccnc5[nH]ccc45)nn23)cc1
- IC50 [1]: 0.5 nM
- IC50 [2]: 40 nM
- IC50 [3]: 44 nM

Structure (SMILES): CN(C)S(=O)(=O)c1ccc(-c2cnn3c2CN(c2ccnc4[nH]ccc24)CC3)cc1
- IC50 [1]: 1 nM
- solubility thermodynamic [4]: 3 µM (≈ 1.27 µg/mL)
- IC50 [2]: 1100 nM

Structure (SMILES): CC1(C)Cn2ncc(C3CCN(S(C)(=O)=O)CC3)c2CN1c1cc(Cl)nc2[nH]ccc12
- Ratio (Cytochrome P450 3A4): 0.023 µL/min/pmol
- IC50 [1]: 6200 nM

Structure (SMILES): [2H][C@@]1(C)Cn2ncc(C3CCN(S(C)(=O)=O)CC3)c2CN1c1cc(Cl)nc2[nH]ccc12
- Stability (Liver microsome): Stable

Structure (SMILES): [2H]C1([2H])c2c(C3CCN(S(C)(=O)=O)CC3)cnn2C[C@@]([2H])(C)N1c1cc(Cl)nc2[nH]ccc12
- Stability (Liver microsome): Unstable

Structure (SMILES): C[C@@H]1Cn2ncc(C3CCN(S(C)(=O)=O)CC3)c2C(=O)N1c1ccnc2[nH]ccc12
- TDI (Cytochrome P450 3A4): Not Active
- IC50 [1]: 64 nM

Structure (SMILES): [2H]C1([2H])c2c(C3CCN(S(C)(=O)=O)CC3)cnn2C[C@@H](C)N1c1cc(Cl)nc2[nH]ccc12
- Stability (Liver microsome): Unstable

Structure (SMILES): C[C@@H]1Cn2ncc(C3CCN(S(C)(=O)=O)CC3)c2CN1c1ccnc2[nH]cnc12
- inhibition (INH) (Cytochrome P450 3A4): Active
- IC50 [1]: 2 nM

Structure (SMILES): C[C@@H]1Cc2ncn(C3CCN(S(C)(=O)=O)CC3)c2CN1c1ccnc2[nH]ccc12
- Ratio (Cytochrome P450 3A4): 0.001 µL/min/pmol
- IC50 [1]: 41 nM

Structure (SMILES): C[C@@H]1[C@@H](C)n2ncc(C3CCN(S(C)(=O)=O)CC3)c2CN1c1ccnc2[nH]ccc12
- Ratio (Cytochrome P450 3A4): 0.004 µL/min/pmol
- IC50 [1]: 2100 nM

Structure (SMILES): C[C@@H]1Cn2ncc(C3CCN(S(C)(=O)=O)CC3)c2CN1c1ccnc2[nH]ccc12
- IC50 [1]: 1 nM
- IC50 [5]: 14000 nM
- IC50 [6]: 6500 nM
- IC50 [7]: > 2300 nM
- solubility thermodynamic [4]: 965 µM (≈ 400 µg/mL)
- logD [8]: 2.4
- Papp A→B [9]: 10 ×10⁻⁶ cm/s
- Papp B→A [10]: 44 ×10⁻⁶ cm/s

Structure (SMILES): C[C@@H]1Cn2ncc(-c3ccc(S(C)(=O)=O)cc3)c2CN1c1ccnc2[nH]ccc12
- IC50 [1]: 0.3 nM
- IC50 [5]: 130 nM
- IC50 [6]: 140 nM
- IC50 [7]: 1100 nM

Structure (SMILES): C[C@@H]1Cn2ncc(C3CCN(S(C)(=O)=O)CC3)c2CN1c1ccnc2[nH]ncc12
- inhibition (INH) (Cytochrome P450 3A4): Not Active
- IC50 [1]: 29 nM

Structure (SMILES): COc1ccc(-c2ccc3ncc(-c4ccc(C(N)=O)cc4)n3n2)cc1OC
- IC50 [1]: 26 nM
- IC50 [2]: 9 nM

Structure (SMILES): C[C@@H]1Cn2ncc(-c3ccc(S(=O)(=O)N(C)C)cc3)c2CN1c1ccnc2[nH]ccc12
- IC50 [1]: 0.5 nM
- solubility thermodynamic [4]: 188 µM (≈ 82.1 µg/mL)
- IC50 [2]: > 10000 nM
- IC50 [3]: 123 nM

Structure (SMILES): C[C@@H]1Cn2ncc(C3CCN(S(C)(=O)=O)CC3)c2CN1c1ccnc(N)c1
- inhibition (INH) (Cytochrome P450 3A4): Active
- IC50 [1]: 440 nM

Structure (SMILES): C[C@@H]1Cn2ncc(C3CCN(S(C)(=O)=O)CC3)c2CN1c1cc(Cl)nc2[nH]ccc12
- bioavailability [11]: 64%
- IC50 [1]: 0.4 nM
- IC50 [5]: 4300 nM
- IC50 [6]: 1600 nM
- IC50 [7]: 4400 nM
- IC50 [12]: 12500 nM
- solubility thermodynamic [4]: 37 µM (≈ 16.6 µg/mL)
- logD [8]: 3.4
- Papp A→B [9]: 18 ×10⁻⁶ cm/s
- Papp B→A [10]: 30 ×10⁻⁶ cm/s
- clearance [13]: 57 mL/min/kg
- Vd [14]: 3.3 L/kg
- half-life [15]: 51.6 min
